inhibition, Effect and IC50 data for 18 molecules are collected here from ChEMBL document CHEMBL1134290, “A novel anti-ischemic ATP-sensitive potassium channel (K(ATP)) opener without vasorelaxation: N-(6-aminobenzopyranyl)-N'-benzyl-N' '-cyanoguanidine analogue” (J Med Chem, 2001).

The species named for assay [1] is Rattus norvegicus. Description: (§1) Reduction rate of LDH release from neuronal cells injured by iron […]. It counts as functional. In a few lines: (§2)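 Cortical neurons from E17-18 rat embryos, cultured 7-9 days at 37 °C, 5% CO2. Serum lowered to 0.2% in MEM. Pretreated 30 min with compound in DMSO (final ≤0.2%), then FeSO4 at 50 µM final for 24 h. LDH released into medium measured; reduction of LDH release taken relative to control. Four determinations averaged.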

In assay [2] the test system is Rattus norvegicus. Description: Ratio of myocardial infarct zone to area at risk […] in ischemic myocardium damage rat model (Cardioprotective effect) at 0.3 mg/Kg. It counts as functional. In a few lines:
(§3)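 Male Sprague-Dawley rats (350-450 g), pentobarbital 75 mg/kg i.p., ventilated 60/min at 10 mL/kg, 37 °C. Vehicle or compound given via femoral vein over 30 min, with or without glibenclamide or 5-HD. Left coronary occlusion 45 min, reperfusion 90 min. Risk zone marked by Evans blue after reocclusion. LV slices stained with TTC at 37 °C, pH 7.4, 15 min. Infarct area summed, divided by AAR weight; n = 3 or more.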

The species named for assay [3] is Rattus norvegicus. Described as §1. It counts as functional, cell-based.
For assay [4], the system named is Rattus norvegicus. Description: Ratio of myocardial infarct zone to area at risk (IZ/AAR) in ischemic myocardium damage rat model (Cardioprotective effect) at 0.3 mg/Kg. It counts as functional. The procedure, abridged: as §3
The species entered for assay [5] is Rattus norvegicus. Description: Inhibition of methoxamine-contracted rat aorta (Vasorelaxant potency). It counts as functional. In a few lines:
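Rat aortic rings (Sprague-Dawley, 350-450 g; 3 mm rings, adipose removed) held in oxygenated modified Krebs-Henseleit PSS at 37 °C under 2 g resting tension, stabilised 1 h. Once methoxamine contraction reached a maintained maximum, compound added cumulatively at 1, 3, 10, 30 µM. Relaxation taken as change in maximal methoxamine constriction and plotted as concentration-relaxation curve.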

For assay [6], the species on record is Rattus norvegicus. Description: Reduction rate of LDH release from rat neuronal cells injured by iron […]. It counts as functional. In a few lines:
as §2

Assay [7] concerns Rattus norvegicus. Description: Ratio of myocardial infarct zone to area at risk (IZ/AAR) in ischemic myocardium damage rat model (Cardioprotective effect) in the presence of 5-HD (10 mg/kg). It counts as functional. The procedure, abridged: as §3
For assay [8], the system named is Rattus norvegicus. Description: Ratio of myocardial infarct zone to area at risk(IZ/AAR)in ischemic myocardium damage rat model (Cardioprotective effect) at 0.3 mg/kg; Not determined. It counts as functional. The procedure, abridged: as §3
In assay [9] the test system is Rattus norvegicus. Description: Ratio of myocardial infarct zone to area at risk(IZ/AAR)in ischemic myocardium damage rat model (Cardioprotective effect) at 0.1 mg/kg. It counts as functional. The procedure, abridged: as §3
For assay [10], the system named is Rattus norvegicus. Description: Ratio of myocardial infarct zone to area at risk(IZ/AAR)in ischemic myocardium damage rat model (Cardioprotective effect) at 1 mg/kg; Not determined. It counts as functional. The procedure, abridged: as §3
Assay [11] deals with Rattus norvegicus. Description: Ratio of myocardial infarct zone to area at risk […] in ischemic myocardium damage rat model (Cardioprotective effect) at 1 mg/Kg. It counts as functional. The procedure, abridged:
as §3

In assay [12] the test system is Rattus norvegicus. Description: Ratio of myocardial infarct zone to area at risk […] in ischemic myocardium damage rat model (Cardioprotective effect) at 0.1 mg/Kg. It counts as functional. The procedure, abridged: as §3
Assay [13] concerns Rattus norvegicus. Description: Ratio of myocardial infarct zone to area at risk (IZ/AAR) in ischemic myocardium damage rat model (Cardioprotective effect) in the presence of Gliben 1 mg/kg. It counts as functional. The procedure, abridged: as §3
The subject of assay [14] is Rattus norvegicus. Description: Ratio of myocardial infarct zone to area at risk […] in ischemic myocardium damage rat model (Cardioprotective effect) in the presence of 5-HD (10 mg/kg). It counts as functional. The procedure, abridged:
as §3

Assay [15] deals with Rattus norvegicus. Description: Ratio of myocardial infarct zone to area at risk […] in ischemic myocardium damage rat model (Cardioprotective effect) in the presence of Gliben 1 mg/kg. It counts as functional. In a few lines:
as §3

Molecules are shown by their SMILES.

On to `COC(OC)[C@]1(C)Oc2ccc([N+](=O)[O-])cc2[C@@H](N/C(=N/C#N)NCc2ccccc2)[C@@H]1O`, for which, in assay [1], 30 µM produced 37% inhibition.
Turning to `COC(OC)[C@@]1(C)Oc2ccc(N)cc2[C@H](/N=C(\NC#N)NCc2ccccc2)[C@H]1O`, the Effect is on record as 33% in assay [2] and 51% in assay [4]. This molecule also had an IC50 in [3] of 9.2 µM.
As to `COC(OC)[C@]1(C)Oc2ccc(NC(C)=O)cc2[C@H](/N=C(\NC#N)NCc2ccccc2)[C@@H]1O`, the Effect in [2] came to 41%; in [4], 45%. The inhibition at 30 µM in assay [1] turned out to be 25%.
Consider `COC(OC)[C@]1(C)Oc2ccc([N+](=O)[O-])cc2[C@@H](/N=C(\NC#N)Nc2ccc(Cl)cc2)[C@@H]1O`, for which, in assay [5] (Rattus norvegicus, Aorta), the IC50 was 17.5 µM. Besides, the Effect came to 37% in [2] and 52% in [4]. In addition, 30 µM produced 61% inhibition in assay [1].
Regarding `CC1(C)COC([C@]2(C)Oc3ccc(N)cc3[C@H](/N=C(\NC#N)NCc3ccccc3)[C@@H]2O)OC1`, the results for the Effect in assay [2] and in [4] were 42% and 56%, respectively. The molecule also displayed an inhibition at 30 µM in assay [1] of 60%.
Molecule `COC(OC)[C@]1(C)Oc2ccc([N+](=O)[O-])cc2[C@@H](/N=C(\NC#N)Nc2cccc(Cl)c2)[C@@H]1O` displayed an IC50 in assay [5] (Rattus norvegicus, Aorta) of 30.5 µM. Moreover, the figures for the Effect in assay [2] and in assay [4] were 47% and 40%, respectively. The molecule further gave an inhibition at 30 µM in assay [1] of 70%.
For `COc1ccc(N/C(=N/[C@H]2c3cc([N+](=O)[O-])ccc3O[C@@](C)(C(OC)OC)[C@H]2O)NC#N)cc1`, the Effect in assay [2] was 38%; in assay [4], 43%. In assay [1], 30 µM produced 45% inhibition.
Consider `COC(OC)[C@]1(C)Oc2ccc(N)cc2[C@@H](/N=C(\NC#N)NCc2ccccc2)[C@@H]1O`, for which the Effect in assay [2] was 39%; in assay [4], 46%. Moreover, the IC50 in assay [3] turned out to be 8 µM.
The corresponding values for `COC(OC)[C@]1(C)Oc2ccc(N)cc2[C@H](/N=C(\NC#N)NCc2ccccc2)[C@H]1O` are 38%, 51% and 4.1 µM.
With `CC1(C)Oc2ccc(C#N)cc2[C@@H](/N=C(\NC#N)Nc2ccc(Cl)cc2)[C@@H]1O`, the IC50 in assay [5] (Rattus norvegicus, Aorta) amounted to 3.2 µM. Besides, the Effect in assay [2] and in assay [4] was 39% each time. Further, at 30 µM the inhibition in assay [6] was 20%.
`COC(OC)C1(C)Oc2ccc([N+](=O)[O-])cc2C(/N=C(\NC#N)Nc2ccc(Cl)cc2)[C@@H]1O` (single isomer, unassigned): the Effect in [2] and in assay [4] was 46% each time. This molecule also yielded an inhibition at 30 µM in assay [1] of 58%.
In the case of `COC(OC)C1(C)Oc2ccc([N+](=O)[O-])cc2C(/N=C(\NC#N)NCc2ccccc2)[C@@H]1O` (single isomer, unassigned), the Effect in assay [2] is on record as 37%; in assay [4], 49%. Further, in assay [1], at 30 µM the inhibition was 7%.
As for `CC1(C2OCCO2)Oc2ccc(N)cc2C(/N=C(\NC#N)NCc2ccccc2)[C@@H]1O` (single isomer, unassigned), the Effect in [2] is on record as 32%; in [4], 52%. The molecule further registered an inhibition at 30 µM in assay [1] of 3.6%.
Taken in the same sequence, the figures for `COC(OC)C1(C)Oc2ccc(NS(C)(=O)=O)cc2C(/N=C(\NC#N)NCc2ccccc2)[C@@H]1O` (single isomer, unassigned) were 35%, 43% and 10%.
Turning to `COc1ccc(CN/C(=N/C2c3cc(N)ccc3OC(C)(C(OC)OC)[C@H]2O)NC#N)cc1` (single isomer, unassigned), the Effect in [2] was 37%; in assay [4] it was 42%. The molecule further yielded an IC50 in assay [3] of 4.1 µM.
On to `COC(OC)C1(C)Oc2ccc(N)cc2C(/N=C(\NC#N)NCc2ccccc2)[C@@H]1O` (single isomer, unassigned), for which the Effect is given as 46% in assay [7]; 37% in [8]; 35% in assay [2]; 42% in [9]; 34% in [10]; 35% in [11]. Also, the Effect in [12] came to 34%; in [13], 51%; in assay [14], 35%; in assay [4] it was 37%; in [15], 33%. This molecule displayed an IC50 in [3] of 2.2 µM.
In assay [5] (Rattus norvegicus, Aorta), `COC(OC)C1(C)Oc2ccc([N+](=O)[O-])cc2C(N/C(=N/C#N)NCc2ccccc2)[C@H]1O` (single isomer, unassigned) had an IC50 of 7.3 µM.
With `COC(OC)[C@@]1(C)Oc2ccc([N+](=O)[O-])cc2C(N/C(=N/C#N)NCc2ccccc2)[C@H]1O` (single isomer, unassigned), in assay [5], the IC50 stood at 9.8 µM. Besides, the results for the Effect in assay [2] and in assay [4] were 38% and 49%, respectively.
